From PubChem BioAssay AID1556 (The Scripps Research Institute Molecular Screening Center, 2009)
In all, about 290,000 compounds went through this assay and about 1,300 (0.45%) were called active. The list comes from a sample in which actives are over-represented; it also holds similar structures and randomly drawn compounds. Unmarked numbers belong to inactive results.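 The calls were made as follows: active = inhibition above the mean plus 3 SD of all compounds in the same screening run (cut at about 4.5% in these data); inactive = the rest.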

Tested on: metallo-beta-lactamase IMP-1 (Pseudomonas aeruginosa)
Test: inhibition of IMP-1 nitrocefin hydrolysis – biochemical, epi-absorbance readout, Pseudomonas aeruginosa enzyme, primary screen (AID 1556);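 also: 0% = IMP-1 with DMSO and 100% = DMSO wells lacking enzyme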
Settings: purified IMP-1, nitrocefin hydrolysis, epi-absorbance fluorescence; at 5.6 µM; active compounds read high
Procedure, shortened: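 Assay system: purified recombinant IMP-1 beta-lactamase. Input: IMP-1 0.2 nM before substrate addition. Buffer or medium: Zinc- and detergent-supplemented HEPES buffer, pH 7.1. Schedule: 25 °C, 15 min preincubation, 25 min reaction. Signal: Epi-absorbance fluorescence, 480 nm excitation, 530 nm emission. Evaluation: percent inhibition from optical density relative to buffer-blank wells.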

Going from `COc1ccccc1C(=O)NN1C(=O)C2C3C=CC(O3)C2C1=O` (configuration not stated) to `O=C(NN1C(=O)C2C3C=CC(O3)C2C1=O)c1ccccc1` (configuration not stated), the inhibition rises from -3.22% to -2.31%.

First: O=C(NC1CCCC1)C(c1ccco1)N(C(=O)c1ccco1)c1ccc(F)cc1 (configuration not stated)
Second: CC(C)c1ccc(N(C(=O)c2ccco2)C(C(=O)NC2CCCC2)c2cccnc2)cc1 (configuration not stated)
The inhibition of the first is lower: -2.48% for the first, -1.29% for the second.

Going from `CCCc1cc(C(=O)Nc2ccc(C(=O)OC)cc2)cs1` to `COC(=O)c1nc(NC(=O)c2ccc(F)cc2)n[nH]1`, the inhibition rises from -3.3% to -1.83%.

Compared with `CCc1ccc(OCC(=O)NCC(c2ccc(Cl)cc2)N2CCCCC2)cc1` (configuration not stated), `COc1ccc(C(O)(C2CCCCC2)C(CN2CCCC2)c2ccccc2)cc1` (configuration not stated) is higher in inhibition: -1.02% for the first, -0.93% for the second.

Going from `COc1cccc(CSc2nc3nc(C)cc(C)n3n2)c1` to `CCOC(=O)c1cnc(SCC(=O)Nc2cccc(OC)c2)nc1N`, the inhibition falls from -1.34% to -1.9%.

Going from `O=C(Nc1ccnn1C1CCN(C/C=C/c2ccc(F)cc2)CC1)C1CCCC1` to `O=C(Nc1ccc(-c2cscn2)cc1)C1CCCN(Cc2ccc(CO)o2)C1` (configuration not stated), the inhibition falls from 0.74% to -1.8%.

First: CCCCC(c1nnnn1CS(=O)(=O)c1ccc(C)cc1)N1CCC(C(N)=O)CC1 (configuration not stated)
Second: CC(NC(=O)CCCC1CCCCC1)c1ccc(S(N)(=O)=O)cc1 (configuration not stated)
The inhibition of the first is higher: 0.14% for the first, -1.72% for the second.

Compared with `C=CCN1CCN(C(=O)CCCc2ccccc2)CC1`, `O=C(CN1CCOc2ccccc21)N1CCC(Cc2ccccc2)CC1` is lower in inhibition: -0.18% for the first, -0.27% for the second.

Compared with `COc1cc(-c2cc(C(=O)OCC(=O)Nc3ccc4c(c3)OCO4)c3ccccc3n2)cc(OC)c1OC`, `COc1cc(NC(=O)c2ccc3c(c2)OCO3)ccc1NC(=O)c1cccs1` is lower in inhibition: -2.57% for the first, -2.83% for the second.

Compared with `COc1cc(/C=C2\CCCc3c2nc2ccccc2c3C(=O)O)cc(Cl)c1O`, `O=C(COC(=O)c1c2c(nc3ccccc13)/C(=C\c1cccs1)CCC2)Nc1ccccc1Cl` is lower in inhibition: -1.14% for the first, -3.13% for the second.

First: NS(=O)(=O)c1ccc(NC(=O)COC(=O)c2cc3ccccc3oc2=O)cc1
Second: O=C(N/N=C/c1coc2ccccc2c1=O)c1cc2ccccc2o1
The inhibition of the first is lower: -1.27% for the first, -0.92% for the second.

Compared with `O=C(c1ccccc1)N1N=C(c2ccccc2O)CC1c1ccc(Br)cc1` (configuration not stated), `O=C(CNC(=O)c1ccccc1F)c1ccc(Br)cc1` is higher in inhibition: -4.1% for the first, -2.02% for the second.

Compared with `Cc1cccc(N2CCN(C(=O)c3cccc(N4C(=O)C5C6C=CC(C6)C5C4=O)c3)CC2)c1C` (configuration not stated), `CC(=O)c1ccc(N2CCN(C(=O)CCNC(=O)Cn3ccc4ccccc4c3=O)CC2)cc1` is higher in inhibition: -2.92% for the first, -0.18% for the second.

Compared with `CCCCc1nc(NCCN)c(C#N)c2c1CSC(C)(C)C2`, `CCCCCCC(=O)Nc1nc(C)c(-c2csc(Nc3cc(Cl)ccc3OC)n2)s1` is lower in inhibition: -1.69% for the first, -2.05% for the second.

Going from `CN(CC1CCCO1)S(=O)(=O)c1ccc(C(=O)Nc2ccc(F)cc2)cc1` (configuration not stated) to `CCNS(=O)(=O)c1ccc(NC(=O)Nc2cccc(OC)c2)cc1`, the inhibition falls from -2.19% to -2.27%.

First: O=C(c1cc(COc2cccc(C(F)(F)F)c2)on1)N1CCSCC1
Second: CC(=O)Nc1ccc(S(=O)(=O)N2CCSCC2)cc1
The inhibition of the first is higher: -1.37% for the first, -4.96% for the second.

First: Cc1ccnc(NC(=O)CCNS(=O)(=O)c2ccc(C)c(C)c2)c1
Second: Cc1cc(-c2ccc(C)c(S(=O)(=O)NC(C)Cc3ccco3)c2)on1 (configuration not stated)
The inhibition of the first is lower: -3.48% for the first, -1.25% for the second.

Compared with `Cc1cc(NC(=O)Nc2ccccc2[N+](=O)[O-])no1`, `Cc1cc(C(=O)N/N=C/c2ccc(O)c([N+](=O)[O-])c2)c(C)n1-c1ccc(F)cc1` is higher in inhibition: -1.98% for the first, -0.78% for the second.

Compared with `CCCCCCC(O)(CCN1CCCCC1)c1ccccc1` (configuration not stated), `O=c1[nH]c2c(c(=O)n1Cc1ccccc1)CCC2` is higher in inhibition: -1.94% for the first, -1.53% for the second.

Compared with `CCOc1cccc(/C=N/N2C(=O)CSC2=S)c1O`, `Cc1cc(/C=C2\SC(=O)N(C)C2=O)c(C)n1-c1cccc(C(=O)O)c1` is higher in inhibition: -2.38% for the first, -1.7% for the second.

Compared with `O=C(Nc1cccc(F)c1)[C@@H]1CCCN1`, `CC1=C(C(=O)OC2CCCCC2)C(c2ccccc2F)NC(=O)N1` (configuration not stated) is lower in inhibition: -1.96% for the first, -2.31% for the second.

Going from `O=C(NCc1cccs1)c1ccc(CS(=O)Cc2ccccc2Cl)o1` (configuration not stated) to `O=C(Cc1cccs1)Nc1cccc(-c2nc3ccccc3[nH]2)c1`, the inhibition falls from -3% to -5.9%.

Going from `CC1CC(C)CN(C(=O)CSc2ccsc2[N+](=O)[O-])C1` (configuration not stated) to `CC1CCN(C(=O)CN(c2ccc(Oc3ccccc3)cc2)S(C)(=O)=O)CC1`, the inhibition rises from -2.57% to -2.25%.

Compared with `Cc1ccc(CN2CCCOCCS2(=O)=O)cc1`, `Cc1occc1C(=O)NC1CCCN(Cc2ccc(CC(C)C)cc2)C1` (configuration not stated) is lower in inhibition: -1.66% for the first, -3.33% for the second.

First: CC(C)(C)OC(=O)NCCCCCC(=O)N/N=C/c1coc2ccccc2c1=O
Second: Cc1ccccc1CNC(=O)CCC(=O)N1Cc2ccccc2Oc2ncccc21
The inhibition of the first is higher: -0.81% for the first, -3.43% for the second.

Going from `CCCCc1ccc(NC(=O)NCc2cccnc2)cc1` to `CCc1ccc(NC(=O)Cn2nnc(C(=O)NCc3ccc4c(c3)OCO4)c2N)cc1`, the inhibition rises from -2.87% to 0.66%.

First: COc1ccc(S(=O)(=O)N2CCOC2CNC(=O)C(=O)NCc2ccncc2)cc1C (configuration not stated)
Second: COc1ccccc1C(=O)N(Cc1ccc(C)o1)C1CCS(=O)(=O)C1 (configuration not stated)
The inhibition of the first is higher: -3.35% for the first, -3.51% for the second.

Going from `COC(=O)c1nc(NC(=O)c2ccc(C(C)(C)C)cc2)n[nH]1` to `COc1ccc(C(=O)Nc2ccc(-n3nncc3C(C)(C)C)cc2)cc1`, the inhibition falls from -2.13% to -2.83%.

First: O=C(N/N=C\c1cccnc1)c1cc(-c2ccccc2)nc2c(Cl)cccc12
Second: CNc1nc(-c2ccccc2)cc(-c2ccccc2)n1
The inhibition of the first is lower: -3.33% for the first, 2.66% for the second.

First: CCCOc1ccc(-c2c(C(=O)N/N=C/c3ccco3)nnn2-c2nonc2N)cc1
Second: O=C(/C=C/c1ccco1)Nc1cccc(-c2nc3ccccc3[nH]2)c1
The inhibition of the first is lower: -3.51% for the first, -2.53% for the second.

Going from `C/C(=N\NS(=O)(=O)c1ccc(Br)cc1)c1cccs1` to `C/C(=N\Nc1ncc(Cl)cc1Cl)c1cccs1`, the inhibition rises from -3.54% to -0.11%.

Compared with `COc1cc(C(=S)N2CCOCC2)cc(OC)c1OC(=O)c1ccc([N+](=O)[O-])cc1[N+](=O)[O-]`, `CCOC(=O)c1c(C)[nH]c(C(=O)NCCN2CCOCC2)c1C` is higher in inhibition: -5.07% for the first, -0.4% for the second.

First: Nc1nc(-c2ccccc2)cc(-c2ccccc2)n1
Second: Cc1ccccc1NC(=O)CSc1ccc2nnc(-c3ccccn3)n2n1
The inhibition of the first is lower: -4.04% for the first, -1.21% for the second.

First: CC(=O)c1ccc(-c2ccc(Cn3c(C)nc4cc(N)c(C)nc43)cc2)cc1
Second: Cc1ccccc1NC(=O)CN1C(=O)N/C(=C\c2cccn2-c2cccc(C(=O)O)c2)C1=O
The inhibition of the first is higher: -0.56% for the first, -2.07% for the second.

Going from `COc1cccc(CNC(=O)C2CC(=O)N(C3CCCCCCC3)C2)c1` (configuration not stated) to `COCCOC(=O)C1=C(C)NC(=O)NC1c1ccc(Cl)cc1` (configuration not stated), the inhibition falls from -1.11% to -2.42%.

Compared with `CCCCC(=O)Nc1nc(C)c(-c2csc(Nc3ccc(Cl)cc3)n2)s1`, `CCOCCCNC(=S)Nc1ccc2nc(N3CCN(CC)CC3)cc(C)c2c1` is lower in inhibition: 0.37% for the first, -2% for the second.

Going from `FC(F)(F)C1CCCN(c2nsc3ccccc23)C1` (configuration not stated) to `CN1C/C(=C/c2cccs2)C(=O)/C(=C\c2cccs2)C1`, the inhibition rises from -3.15% to 0.42%.

In the case of `Cc1cccc(C2=N/C(=C/c3cccs3)C(=O)O2)c1`, the inhibition is reported as -0.41%.

With `COc1ccc(C(=O)NN2C(=O)C3C(c4ccccc4)C=CC(c4ccccc4)C3C2=O)cc1` (configuration not stated) the inhibition was 53.9% (active).
With `NC(=O)c1ccc(NC(=O)COC(=O)c2c3c(nc4ccccc24)/C(=C\c2ccc4c(c2)OCO4)CCC3)cc1` the inhibition was 19.6% (active).
For `NS(=O)(=O)c1ccc(NC(=O)COC(=O)c2c3c(nc4ccccc24)/C(=C\c2ccc4c(c2)OCO4)CCC3)cc1`, the inhibition was 28% (active).
For `CC(=O)NC1=NC(=O)CS1`, the inhibition was 12.7% (active).
In the case of `O=C1CSC(=S)N1/N=C/c1ccc(O)c([N+](=O)[O-])c1`, the inhibition is reported as 10.3% (active).
For `Cc1ccc2occ(/C=N/NC(=O)c3ccccc3C)c(=O)c2c1`, the inhibition was 4.69% (active).
`COC(=O)c1nc(NC(=O)c2ccc(Cl)cc2)n[nH]1` was tested, and the inhibition was 7.73% (active).
For `C/C(=N\Nc1ccc(S(N)(=O)=O)cc1[N+](=O)[O-])c1cccs1`, the inhibition was 21.1% (active).
In the case of `CS(=O)(=O)c1sc2nc(-c3ccccc3)cc(-c3ccccc3)c2c1N`, the inhibition is reported as 5.43% (active).
`Cc1cc2nc3c(=O)n(Cc4ccccc4)c(=O)[nH]c3nc2cc1N` was tested, and the inhibition was 9.26% (active).
In the case of `CC1=C(C(=O)OCC2CCCCC2)C(c2ccc(F)cc2)NC(=O)N1` (configuration not stated), the inhibition is reported as 28.3% (active).
`CCOC(=O)c1csc(NC(=O)Nc2cccc(OC)c2)n1` was tested, and the inhibition was 15.1% (active).
In the case of `CCCCCCC(=O)Nc1nc(C)c(-c2csc(Nc3cccc(OC)c3)n2)s1`, the inhibition is reported as 9.14% (active).
For `Clc1ccc(C2=CSC3=Nc4cccc5cccc(c45)N23)cc1`, the inhibition was 5.6% (active).
`CSC1=N/C(=C\C=C\c2cccs2)C(=O)S1` was tested, and the inhibition was 12.2% (active).
For `N#Cc1ccccc1CN1C(=O)S/C(=C/c2cccn2-c2cccc(C(=O)O)c2)C1=O`, the inhibition was 20.9% (active).
In the case of `O=C(Nc1cccc(-c2nc3ccccc3[nH]2)c1)c1ccc(C(=O)Nc2cccc(-c3nc4ccccc4[nH]3)c2)cc1`, the inhibition is reported as 4.99% (active).
